One assay concerns the target HLA-A*1101 (Homo sapiens, UniProt P04439, A114D/D185E/E176A/F33Y/L180Q/S129P/T187R). Briefly: Competitive peptide-binding assay, purified HLA-A*1101.
A further assay has as its target HLA-A*0301 (Homo sapiens, UniProt P04439). Briefly: Competitive peptide-binding assay, purified HLA-A*0301. An outline of the steps:
(§1)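 HLA class I purified from EBV-transformed homozygous or single-allele-transfected 721.221/C1R lysates on W6/32 beads (some HLA-A pre-depleted of B/C on B1.23.2). 0.1–1 nM radiolabeled high-affinity probe, 1 µM to 1 nM MHC, protease inhibitors, 1 µM β2m; 2 days, room temp. Complexes captured on W6/32 plates, cpm counted. Competitor at six concentrations over 100,000-fold range, ≥3 experiments; IC50 = 50% probe inhibition.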

For a further assay, the target named is HLA-A*3001 (Homo sapiens, UniProt P04439, D140H/D185E/E176W/F33S/G80R/H175R/K168Q/R138E/R41S). Briefly: Competitive peptide-binding assay, purified HLA-A*3001. The procedure, abridged: as §1
Another assay addresses HLA-A*3101 (Homo sapiens, UniProt P04439, A270S/D185E/E176V/E277Q/F33T/G231S/G80R/H175R/I121M/I218V/I322F/K168Q/L300P/L318F/M331R/P217A/Q94H/R138Q/T323A/T345S/T97I/V358M). Briefly: Competitive peptide-binding assay, purified HLA-A*3101.
A further assay concerns the target HLA-A*3301 (Homo sapiens, UniProt P04439, A270S/D185E/E176V/E277Q/E87N/F33T/G231S/H175R/I121M/I218V/I322F/K168Q/K210R/L300P/L318F/M331R/P217A/Q86R/Q94H/R138Q/T323A/T345S/T97I/V358M/Y195H). The assay is described as follows: Competitive peptide-binding assay, purified HLA-A*3301. An outline of the steps:
as §1

For the next assay, the target named is HLA-A*6601 (Homo sapiens, UniProt P04439, A114D/A173T/A270S/D185E/E277Q/E87N/F33Y/G231S/I121R/I218V/K168Q/L180W/L300P/L318F/P208A/P217A/Q86R/R138Q/S129P/T187R/T323A/T345S/V358M). The assay is described as follows: Competitive peptide-binding assay, purified HLA-A*6601. An outline of the steps:
as §1

The target of a further assay is HLA-A*6801 (Homo sapiens, UniProt P04439, A269V/D185E/E176V/E277Q/E87N/F33Y/G231S/I121M/I166T/I218V/L180W/L300P/L318F/N151K/P208A/P217A/Q86R/R169H/T345S). Briefly: Competitive peptide-binding assay, purified HLA-A*6801. The procedure, abridged:
as §1

The next assay concerns the target HLA-B*0702 (Homo sapiens, UniProt P01889). Briefly: Competitive peptide-binding assay, purified HLA-B*0702. An outline of the steps: as §1
In the next assay the target is HLA-B*3501 (Homo sapiens, UniProt P01889, A329T/A93T/A95T/C349S/D201E/D98Y/E176V/E187L/E204Q/E69T/I218V/K202T/L119I/Q94N/R155S/R180L/S121R/S35A/S48A/T118I/V127L/V306I/V36M/Y140S/Y91F). Briefly: Competitive peptide-binding assay, purified HLA-B*3501. An outline of the steps:
as §1

The target in the next assay is HLA-B*3503 (Homo sapiens, UniProt P01889, A329T/A93T/A95T/C349S/D201E/D98Y/E176V/E187L/E204Q/E69T/I218V/K202T/L119I/Q94N/R155S/R180L/S121R/S35A/S48A/T118I/V127L/V306I/V36M/Y140F/Y91F). The assay is described as follows: Competitive peptide-binding assay, purified HLA-B*3503. An outline of the steps:
as §1

A further assay concerns the target HLA-B*4201 (Homo sapiens, UniProt P01889, D138N/E176V/E187T/K202T/R180D). Briefly: Competitive peptide-binding assay, purified HLA-B*4201. An outline of the steps:
as §1

A further assay has as its target HLA-B*5101 (Homo sapiens, UniProt P01889, A329T/A93T/A95T/C349S/D138N/D201E/D98Y/E187L/E204Q/E69T/G107R/I218V/K202T/L105A/L119W/N104I/Q94N/R106L/R155S/R180L/S101N/S121T/S35A/S48A/V306I/V36M/Y195H/Y91F). Briefly: Competitive peptide-binding assay, purified HLA-B*5101. The procedure, abridged:
as §1

A further assay has as its target HLA-B*5301 (Homo sapiens, UniProt P01889, A329T/A93T/A95T/C349S/D201E/D98Y/E176V/E187L/E204Q/E69T/G107R/I218V/K202T/L105A/L119I/N104I/Q94N/R106L/R155S/R180L/S101N/S121R/S35A/S48A/T118I/V127L/V306I/V36M/Y140S/Y91F). Briefly: Competitive peptide-binding assay, purified HLA-B*5301. An outline of the steps:
as §1

The target of the next assay is HLA-B*5401 (Homo sapiens, UniProt P01889, A329T/C349S/D138N/D201E/E176V/E187T/E204Q/E69G/I76V/K202T/L119W/R155S/R180L/S121T/S35A/S48A/V127L/V306I/V36M/Y140L). The assay is described as follows: Competitive peptide-binding assay, purified HLA-B*5401. The procedure, abridged: as §1
In assay [1] the test system is T cells of recent-onset HLA-A*0201-positive patients. As to conditions: recent-onset HLA-A*0201-positive type 1 diabetes patients; cited from earlier work.

Peptide text beside a SMILES is read from it. Some results are limits rather than exact numbers.

Consider `CC[C@H](C)[C@H](NC(=O)[C@H](C)N)C(=O)N[C@@H](CC(N)=O)C(=O)N[C@@H](CO)C(=O)N[C@@H](CCC(=O)O)C(=O)N[C@@H](CCSC)C(=O)N[C@@H](Cc1ccccc1)C(=O)N[C@@H](CC(C)C)C(=O)N[C@@H](CC(C)C)C(=O)O` [Human IGRP 272–280] (H-AINSEMFLL-OH), for which the half-inhibitory concentration (IC50) (as a rule, the concentration at which inhibition is half-maximal) at HLA-A*1101 stood at 2.82 µM; on HLA-A*0301 it was 1.26 µM; at HLA-A*3001, 6.78 µM; on HLA-A*3101, 1.07 µM; on HLA-A*3301 it was 12.8 µM; on HLA-A*6601 it was 36.7 µM. Besides, the IC50 at HLA-A*6801 stood at 14.2 µM.

In the case of `CC(C)C[C@H](NC(=O)[C@H](C)NC(=O)[C@H](CC(C)C)NC(=O)[C@@H]1CCCN1C(=O)[C@H](CCC(N)=O)NC(=O)[C@H](CC(C)C)NC(=O)[C@H](CO)NC(=O)CNC(=O)[C@H](C)NC(=O)CNC(=O)[C@@H]1CCCN1C(=O)CN)C(=O)O` [Human Ins C15-26] (H-GPGAGSLQPLAL-OH), the IC50 is 0.462 µM on HLA-B*0702; above 50 µM on HLA-B*3501; above 50 µM at HLA-B*3503; 6.07 µM at HLA-B*4201; above 50 µM at HLA-B*5101; 15.5 µM at HLA-B*5301. The molecule further came in with a concentration for half-maximal inhibition (IC50) on HLA-B*5401 above 50 µM.

As for `CC(C)C[C@H](NC(=O)[C@H](C)NC(=O)[C@H](CC(C)C)NC(=O)[C@@H]1CCCN1)C(=O)N[C@@H](CCC(=O)O)C(=O)NCC(=O)N[C@@H](CO)C(=O)N[C@@H](CC(C)C)C(=O)N[C@@H](CCC(N)=O)C(=O)N[C@@H](CCCCN)C(=O)O` [Human Ins C23-32] (H-PLALEGSLQK-OH), the IC50 is 37.1 µM on HLA-A*1101; 20.9 µM on HLA-A*0301; above 50 µM on HLA-A*3001; 39.4 µM on HLA-A*3101; above 50 µM on HLA-A*3301; 48.5 µM on HLA-A*6601. For the same molecule, at HLA-A*6801, the IC50 amounted to 41.5 µM.

Turning to `CC(C)C[C@H](NC(=O)[C@H](C)NC(=O)[C@@H](N)CC(C)C)C(=O)N[C@@H](CCC(=O)O)C(=O)NCC(=O)N[C@@H](CO)C(=O)N[C@@H](CC(C)C)C(=O)N[C@@H](CCC(N)=O)C(=O)N[C@@H](CCCCN)C(=O)N[C@@H](CCCNC(=N)N)C(=O)O` [Human Ins C24-33] (H-LALEGSLQKR-OH), the half-maximal inhibitory concentration (IC50) at HLA-A*1101 was 34.5 µM; at HLA-A*0301, 17.5 µM; at HLA-A*3001, above 50 µM; on HLA-A*3101, 38.4 µM; on HLA-A*3301 it was 3.27 µM; at HLA-A*6601 it was 0.515 µM. On HLA-A*6801, this molecule had an IC50 of 0.066 µM.

On to `CC[C@H](C)[C@H](NC(=O)[C@H](C)N)C(=O)N[C@@H](CC(N)=O)C(=O)N[C@@H](CO)C(=O)N[C@@H](CCC(=O)O)C(=O)N[C@@H](CCSC)C(=O)N[C@@H](Cc1ccccc1)C(=O)N[C@@H](CC(C)C)C(=O)N[C@@H](CCCNC(=N)N)C(=O)O` [Mouse IGRP 272–280] (H-AINSEMFLR-OH), for which the half-maximal inhibitory concentration (IC50) on HLA-A*1101 is 0.209 µM; on HLA-A*0301, 0.428 µM; on HLA-A*3001, 49.8 µM; on HLA-A*3101 it was 0.067 µM; on HLA-A*3301, 1.08 µM; on HLA-A*6601, 4.55 µM. On HLA-A*6801, this molecule returned an IC50 of 0.109 µM.

For the molecule `CC(C)C[C@H](NC(=O)[C@H](C)NC(=O)[C@H](CC(C)C)NC(=O)[C@@H](NC(=O)[C@H](CCC(N)=O)NC(=O)[C@H](CC(C)C)NC(=O)[C@H](CC(=O)O)NC(=O)CNC(=O)[C@@H]1CCCN1C(=O)[C@@H](N)CO)[C@@H](C)O)C(=O)O` [Mouse Ins1 C15-24] (H-SPGDLQTLAL-OH), the half-inhibitory concentration (IC50) is 0.0044 µM on HLA-B*0702; above 50 µM at HLA-B*3501; 16.1 µM at HLA-B*3503; 0.035 µM at HLA-B*4201; above 50 µM on HLA-B*5101; 11 µM at HLA-B*5301. On HLA-B*5401, this molecule returned an IC50 above 50 µM.

Take `CC(C)C[C@H](NC(=O)[C@H](C)NC(=O)[C@H](CC(C)C)NC(=O)[C@@H](N)[C@@H](C)O)C(=O)N[C@@H](CCC(=O)O)C(=O)N[C@H](C(=O)N[C@@H](C)C(=O)N[C@@H](CCCNC(=N)N)C(=O)N[C@@H](CCC(N)=O)C(=O)N[C@@H](CCCCN)C(=O)O)C(C)C` [Mouse Ins1 C21-30] (H-TLALEVARQK-OH): the half-maximal inhibitory concentration (IC50) on HLA-A*1101 was 3.33 µM; at HLA-A*0301, 0.605 µM; on HLA-A*3001 it was 23.3 µM; on HLA-A*3101, 13 µM; on HLA-A*3301 it was 25.5 µM; on HLA-A*6601 it was above 50 µM. In addition, the IC50 on HLA-A*6801 came to 13.4 µM.

In the case of `CC(C)C[C@H](NC(=O)[C@H](C)NC(=O)[C@@H](N)CC(C)C)C(=O)N[C@@H](CCC(=O)O)C(=O)N[C@H](C(=O)N[C@@H](C)C(=O)N[C@@H](CCCNC(=N)N)C(=O)N[C@@H](CCC(N)=O)C(=O)N[C@@H](CCCCN)C(=O)N[C@@H](CCCNC(=N)N)C(=O)O)C(C)C` [Mouse Ins1 C22-31] (H-LALEVARQKR-OH), the IC50 was above 50 µM at HLA-A*1101; 43.6 µM at HLA-A*0301; 43 µM at HLA-A*3001; 10.8 µM on HLA-A*3101; 9.14 µM on HLA-A*3301; 13 µM at HLA-A*6601. At HLA-A*6801, this molecule yielded an IC50 of 12.6 µM.

`CC(C)C[C@H](NC(=O)[C@H](C)NC(=O)[C@H](CC(C)C)NC(=O)[C@@H](N)[C@@H](C)O)C(=O)N[C@@H](CCC(=O)O)C(=O)N[C@H](C(=O)N[C@@H](C)C(=O)N[C@@H](CCC(N)=O)C(=O)N[C@@H](CCC(N)=O)C(=O)N[C@@H](CCCCN)C(=O)O)C(C)C` [Mouse Ins2 C23-32] (H-TLALEVAQQK-OH): the concentration for half-maximal inhibition (IC50) is 0.833 µM on HLA-A*1101; 0.856 µM on HLA-A*0301; above 50 µM at HLA-A*3001; above 50 µM on HLA-A*3101; above 50 µM at HLA-A*3301; above 50 µM on HLA-A*6601. The same molecule yielded an IC50 on HLA-A*6801 of 7.49 µM.

On to “IGRP 265–273: HLA-A2-binding IGRP epitope recognised in patients (VLFGLGFAI; UniProt Q9NQR9 265-273, looked up, fragment)”, for which, in assay [1], the “Patients showing T cell responses to the peptide (fraction in words)” value is “one quarter”.

The values are drawn from paper PMC3358524 (Journal of Immunology (Baltimore, Md. : 1950), 2012).
